# In ChEMBL document CHEMBL5346895, “Small molecule inhibitors of intestinal epithelial anion exchanger SLC26A3 (DRA) with a luminal, extracellular site of action” (Eur J Med Chem, 2023):
# Activity calls are given as the source filed them. No cut-off for these calls is given here.
# Legend:
# [1] = biological target: T1, Chloride anion exchanger (Mus musculus) (UniProt Q9WVC8); assay: Inhibition of mouse SLC26A3 expressed in FRT cells coexpressing YFP iodide-sensing protein at 5 times IC50 incubated for 10 mins by fluorescence quenching analysis relative to control; assay type: cell-based
# T1 sequence (whole entry): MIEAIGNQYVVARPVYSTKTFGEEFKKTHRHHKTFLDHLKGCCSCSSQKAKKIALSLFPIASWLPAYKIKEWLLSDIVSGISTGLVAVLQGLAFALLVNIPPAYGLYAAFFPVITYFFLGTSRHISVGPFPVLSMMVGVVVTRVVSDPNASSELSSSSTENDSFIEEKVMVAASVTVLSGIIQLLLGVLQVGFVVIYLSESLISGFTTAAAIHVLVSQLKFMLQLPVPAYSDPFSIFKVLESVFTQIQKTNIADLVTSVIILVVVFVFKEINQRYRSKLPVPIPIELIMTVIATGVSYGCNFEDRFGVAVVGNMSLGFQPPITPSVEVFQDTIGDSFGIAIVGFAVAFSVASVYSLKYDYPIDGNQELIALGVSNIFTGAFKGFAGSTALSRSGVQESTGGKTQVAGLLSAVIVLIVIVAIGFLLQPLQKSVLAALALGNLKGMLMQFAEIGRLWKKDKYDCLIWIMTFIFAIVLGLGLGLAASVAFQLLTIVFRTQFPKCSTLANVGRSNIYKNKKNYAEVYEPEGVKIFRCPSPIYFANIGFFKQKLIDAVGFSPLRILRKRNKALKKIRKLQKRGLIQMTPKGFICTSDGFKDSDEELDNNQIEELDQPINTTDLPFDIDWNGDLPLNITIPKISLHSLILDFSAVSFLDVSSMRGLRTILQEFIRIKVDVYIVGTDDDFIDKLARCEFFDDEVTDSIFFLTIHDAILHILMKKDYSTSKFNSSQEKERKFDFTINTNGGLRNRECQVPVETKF
# [2] = biological target: T1, Chloride anion exchanger (Mus musculus); assay: Inhibition of mouse SLC26A3 expressed in FRT cells coexpressing YFP iodide-sensing protein at 2 times IC50 measured for 14 secs by fluorescence quenching analysis relative to control; assay type: cell-based; settings: time 14.0 sec
# In short: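 Onset kinetics in FRT cells co-expressing murine slc26a3 and YFP halide sensor. […] Fluorescence read for 1 s before and 12 s after syringe-pump addition of iodide solution (NaCl replaced by 140 mM NaI). Inhibition taken from the quenching rate.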
# Pendrin (Homo sapiens) = biological target: T2, Pendrin (Homo sapiens) (UniProt O43511); assay: Inhibition of SLC26A4 (unknown origin) at 10 uM by YFP-based assay relative to control
# T2 sequence (whole entry): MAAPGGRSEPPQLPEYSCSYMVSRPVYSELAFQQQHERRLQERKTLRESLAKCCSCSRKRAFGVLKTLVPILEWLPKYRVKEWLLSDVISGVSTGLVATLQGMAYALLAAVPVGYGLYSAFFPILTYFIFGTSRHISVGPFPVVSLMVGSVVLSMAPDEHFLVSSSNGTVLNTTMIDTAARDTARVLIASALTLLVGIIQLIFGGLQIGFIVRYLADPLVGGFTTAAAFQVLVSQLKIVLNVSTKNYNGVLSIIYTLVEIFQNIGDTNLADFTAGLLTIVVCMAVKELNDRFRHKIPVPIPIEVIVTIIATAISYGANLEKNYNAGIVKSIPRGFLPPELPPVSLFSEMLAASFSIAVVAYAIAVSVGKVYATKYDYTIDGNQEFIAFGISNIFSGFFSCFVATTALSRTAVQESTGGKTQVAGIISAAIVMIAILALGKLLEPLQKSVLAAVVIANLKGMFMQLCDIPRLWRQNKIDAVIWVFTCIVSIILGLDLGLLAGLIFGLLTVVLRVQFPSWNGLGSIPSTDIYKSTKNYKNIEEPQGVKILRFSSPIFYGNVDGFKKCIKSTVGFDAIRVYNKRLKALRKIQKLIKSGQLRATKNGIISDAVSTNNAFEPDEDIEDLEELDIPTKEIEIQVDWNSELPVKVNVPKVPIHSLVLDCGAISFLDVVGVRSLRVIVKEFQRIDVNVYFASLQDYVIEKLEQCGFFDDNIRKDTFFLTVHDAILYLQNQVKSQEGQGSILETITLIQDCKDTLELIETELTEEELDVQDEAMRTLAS
# [3] = biological target: T3, Solute carrier family 26 member 9 (Homo sapiens) (UniProt Q7LBE3); assay: Inhibition of SLC26A9 (unknown origin) at 10 uM by YFP-based assay relative to control
# T3 sequence (whole entry): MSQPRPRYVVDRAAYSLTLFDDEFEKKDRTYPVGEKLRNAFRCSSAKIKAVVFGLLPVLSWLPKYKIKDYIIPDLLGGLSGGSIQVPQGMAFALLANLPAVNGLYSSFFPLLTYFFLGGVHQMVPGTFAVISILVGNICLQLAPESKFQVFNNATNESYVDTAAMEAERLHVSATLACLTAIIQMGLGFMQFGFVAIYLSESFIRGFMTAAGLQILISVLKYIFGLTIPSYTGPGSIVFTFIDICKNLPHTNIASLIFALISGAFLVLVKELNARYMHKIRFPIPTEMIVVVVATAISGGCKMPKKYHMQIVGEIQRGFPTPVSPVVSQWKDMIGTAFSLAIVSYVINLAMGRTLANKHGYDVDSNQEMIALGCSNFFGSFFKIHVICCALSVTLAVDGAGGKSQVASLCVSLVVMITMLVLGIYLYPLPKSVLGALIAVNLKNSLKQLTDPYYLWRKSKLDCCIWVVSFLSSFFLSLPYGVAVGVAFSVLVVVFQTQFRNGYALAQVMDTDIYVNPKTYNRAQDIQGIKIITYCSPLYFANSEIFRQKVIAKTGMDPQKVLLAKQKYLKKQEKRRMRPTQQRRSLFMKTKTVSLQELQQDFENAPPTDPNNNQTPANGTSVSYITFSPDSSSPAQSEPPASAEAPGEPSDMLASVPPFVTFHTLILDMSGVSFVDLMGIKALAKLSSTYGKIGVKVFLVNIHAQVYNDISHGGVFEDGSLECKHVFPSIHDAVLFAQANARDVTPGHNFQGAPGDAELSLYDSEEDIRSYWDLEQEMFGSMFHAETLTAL
# [4] = biological target: T1, Chloride anion exchanger (Mus musculus); assay: Inhibition of mouse SLC26A3 expressed in FRT cells coexpressing YFP iodide-sensing protein at 5 times IC50 incubated for 10 mins followed by compound washout by fluorescence quenching analysis relative to control; assay type: cell-based
# Mus musculus = assay: Effect on loperamide-induced constipation in CD-1 mouse assessed as increase in stool weight at 10 mg/kg, po via gavage administered 1 hr prior to loperamide administration measured for 3 hrs; assay type: functional, organism-based; settings: time 4.0 hrs
# In short: (§1)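 CD1 mice (bred in house, 8–12 weeks). Test compound given by oral gavage at 10 mg/kg in saline with 5% DMSO and 10% Kolliphor-HS, or vehicle alone, 1 h before loperamide (0.3 mg/kg ip in PBS with 5% ethanol). Mice then held in metabolic cages with free food and water. Stool collected over 3 h for total weight and pellet count. Water content from wet vs dry stool weight.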
# [5] = Effect on loperamide-induced constipation in CD-1 mouse assessed as stool hydration at 10 mg/kg, po via gavage administered 1 hr prior to loperamide administration measured for 3 hrs (reference value: 49 +/- 2 %); assay type: functional; settings: time 4 hrs; in short: as §1
smiles,measurement,setting,value
Cc1ccccc1COc1ccc2oc(-c3ccccc3)c(C(=O)O)c2c1,inhibition,[1],87%
same,inhibition,[2],38%
same,inhibition,Pendrin (Homo sapiens),-13%
same,inhibition,[3],-8%
same,inhibition,[4],25%
O=C(Nc1cccc(-c2nc3ccccc3c(=O)o2)c1)c1ccc(Cl)cc1,inhibition,Pendrin (Homo sapiens),-3%
same,inhibition,[3],-2%
O=c1cc(COc2ccccc2Cl)nc2scc(-c3ccccc3)n12,Activity,Mus musculus,Active
same,inhibition,[1],92%
same,Activity,[5],55%
same,inhibition,[2],66%
same,inhibition,[3],22%
same,inhibition,[4],32%
Cc1cc(C)cc(N(C)S(=O)(=O)c2nnc(NC(=O)COc3ccc(C)c(C)c3)s2)c1,inhibition,Pendrin (Homo sapiens),17%
same,inhibition,[3],-2%
